{"data": "Measured values of several laboratories", "CNR1": "Cannabinoid receptor 1 (CNR1, Homo sapiens, UniProt P21554)", "PFF0160c": "Dihydroorotate dehydrogenase (quinone), mitochondrial (PFF0160c, Plasmodium falciparum, UniProt Q08210)", "OPRK1": "Kappa-type opioid receptor (OPRK1, Homo sapiens, UniProt P41145)", "note": "Compare with care: the assays were run in different laboratories."}
{"Compound": "CCCCCCn1c(O)c(N=NC(=O)c2ccccc2)c2ccccc21", "target": "CNR1", "test": "ligand displacement, radioligand", "setting": "cell membranes", "measurement": "Ki", "value": "1.15 µM"}
{"Compound": "CCn1cc(C2CC2)c2c(Cc3ccc(C(F)(F)F)c(F)c3)n(C)nc2c1=O", "target": "PFF0160c", "test": "enzyme activity, inhibitor", "measurement": "IC50", "value": "0.0126 µM"}
{"Compound": "COC(=O)[C@@H](NC(=O)c1nn(Cc2ccc(F)cc2)c2ccccc12)C(C)C", "target": "CNR1", "test": "β-arrestin recruitment, agonist", "measurement": "EC50", "value": "0.02 µM"}
{"Compound": "CCNC(=O)c1nn(C)c(Cc2ccc(C(F)(F)F)nc2)c1C", "target": "PFF0160c", "test": "enzyme activity, inhibitor", "measurement": "IC50", "value": "5.2 µM"}
{"Compound": "CNC(=O)c1ccc(-c2cnn3ccc(C(=O)N(C)c4ccc(Cl)c(C(=O)O)c4)cc23)cc1", "target": "Serine/threonine-protein kinase WNK1 (WNK1, Homo sapiens, UniProt Q9H4A3)", "test": "enzyme activity, inhibitor", "measurement": "IC50", "value": "> 30 µM"}
{"Compound": "O=C(N[C@H]1CC[C@@]2(O)[C@H]3Cc4ccc(O)c5c4[C@@]2(CCN3CC2CC2)[C@H]1O5)c1ccc(F)s1", "target": "OPRK1", "test": "ligand displacement, radioligand", "setting": "cell membranes", "measurement": "Ki", "value": "0.0022 µM"}
{"Compound": "Brc1ccc2c(c1)C(c1ccccn1)=NCc1c(-c3cnco3)ncn1-2", "target": "OPRK1", "test": "ligand displacement, radioligand", "measurement": "Ki", "value": "2.1 µM"}
{"Compound": "NS(=O)(=O)c1ccc(C(=O)N[C@H]2CC[C@@]3(O)[C@H]4Cc5ccc(O)c6c5[C@@]3(CCN4CC3CC3)[C@H]2O6)s1", "target": "OPRK1", "test": "ligand displacement, radioligand", "setting": "cell membranes", "measurement": "Ki", "value": "0.00393 µM"}
{"Compound": "CCCCCc1cc(O)c2c(c1)OC(C)(C)c1ccc(C)cc1-2", "target": "CNR1", "test": "cell-free assay", "measurement": "Ki", "value": "0.285 µM"}
{"Compound": "O=C(N[C@H]1CC[C@@]2(O)[C@H]3Cc4ccc(O)c5c4[C@@]2(CCN3CC2CC2)[C@H]1O5)c1ccc(C(F)(F)F)s1", "target": "OPRK1", "test": "ligand displacement, radioligand", "setting": "cell membranes", "measurement": "Ki", "value": "0.00247 µM"}
{"Compound": "CCCCCn1c(O)c(N=NC(=O)c2ccccc2)c2ccccc21", "target": "CNR1", "test": "ligand displacement, radioligand", "setting": "cell membranes", "measurement": "Ki", "value": "1.56 µM"}
{"Compound": "Cc1ccc(C(=O)N[C@H]2CC[C@@]3(O)[C@H]4Cc5ccc(O)c6c5[C@@]3(CCN4CC3CC3)[C@H]2O6)s1", "target": "OPRK1", "test": "ligand displacement, radioligand", "setting": "cell membranes", "measurement": "Ki", "value": "0.00167 µM"}
{"Compound": "Cn1nc2c(=O)n(C3CC3)cnc2c1[C@](O)(c1cnc(C(F)(F)F)c(Cl)c1)C1CC1", "target": "PFF0160c", "test": "enzyme activity, inhibitor", "measurement": "IC50", "value": "0.02 µM"}
{"Compound": "CC(=O)S(=O)(=O)c1ccc(C(=O)N[C@H]2CC[C@@]3(O)[C@H]4Cc5ccc(O)c6c5[C@@]3(CCN4CC3CC3)[C@H]2O6)s1", "target": "OPRK1", "test": "ligand displacement, radioligand", "setting": "cell membranes", "measurement": "Ki", "value": "0.00164 µM"}
{"Compound": "Cn1nc2c(=O)n(C3CC3)cc(C3CC3)c2c1Cc1ccc(C(F)(F)F)nc1", "target": "PFF0160c", "test": "enzyme activity, inhibitor", "measurement": "IC50", "value": "0.0398 µM"}
